Data published in ChEMBL document CHEMBL1126201, “Synthesis, characterization, and biological evaluation of a novel class of N-(arylethyl)-N-alkyl-2-(1-pyrrolidinyl)ethylamines: structural requirements and binding affinity at the sigma receptor” (J Med Chem, 1992).

Assays:
[1] = test system: Glutamate [NMDA] receptor; assay: Ability to displace [3H]TCP from PCP receptor in guinea pig membranes; No inhibition; assay type: cell membranes, Cavia porcellus
Method in brief: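 Guinea pig brain crude P2 membranes (500 µg protein) incubated with 5 nM [3H]TCP in 5 mM Tris-HCl pH 7.4, 0.5 mL, 60 min at 4 °C; stopped by ice-cold buffer and filtration through polyethylenimine-soaked (0.3%) glass-fiber filters, washed twice. Nonspecific binding with 10 µM cyclazocine. Screened at 100, 1000 and 10,000 nM; duplicates.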

[2] = molecular target: Kappa-type opioid receptor (Cavia porcellus, UniProt P41144); assay: Ability to displace [3H]bremazocine from opioid receptor kappa in guinea pig brain membranes; No inhibition; assay type: cell membranes
Chain of Kappa-type opioid receptor (P41144 whole entry): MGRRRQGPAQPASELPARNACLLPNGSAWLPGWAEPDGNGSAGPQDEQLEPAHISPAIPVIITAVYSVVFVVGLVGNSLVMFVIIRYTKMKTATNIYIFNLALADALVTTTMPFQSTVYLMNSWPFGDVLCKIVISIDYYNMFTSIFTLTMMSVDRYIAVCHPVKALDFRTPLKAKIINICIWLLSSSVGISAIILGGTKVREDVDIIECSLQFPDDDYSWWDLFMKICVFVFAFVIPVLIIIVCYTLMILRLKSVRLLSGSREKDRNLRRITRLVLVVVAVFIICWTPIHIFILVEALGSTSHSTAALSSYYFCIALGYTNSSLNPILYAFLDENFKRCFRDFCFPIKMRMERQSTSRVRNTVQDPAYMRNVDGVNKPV
Method in brief: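 Kappa sites labeled with 2 nM [3H]bremazocine on guinea pig brain P2 membranes (500 µg protein) in 10 mM Tris-HCl pH 7.4, 0.5 mL, with 100 nM DAGO and 100 nM DSTLE to mask mu/delta; 90 min at 25 °C. Terminated by ice-cold buffer and glass-fiber filtration. Screened at 100, 1000 and 10,000 nM; duplicates.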

D(2) dopamine receptor = D(2) dopamine receptor (Rattus norvegicus, UniProt P61169); assay: Ability to displace [3H]sulpiride from dopamine receptor D2 in rat brain; assay type: tissue-based
Chain of D(2) dopamine receptor (P61169 whole entry): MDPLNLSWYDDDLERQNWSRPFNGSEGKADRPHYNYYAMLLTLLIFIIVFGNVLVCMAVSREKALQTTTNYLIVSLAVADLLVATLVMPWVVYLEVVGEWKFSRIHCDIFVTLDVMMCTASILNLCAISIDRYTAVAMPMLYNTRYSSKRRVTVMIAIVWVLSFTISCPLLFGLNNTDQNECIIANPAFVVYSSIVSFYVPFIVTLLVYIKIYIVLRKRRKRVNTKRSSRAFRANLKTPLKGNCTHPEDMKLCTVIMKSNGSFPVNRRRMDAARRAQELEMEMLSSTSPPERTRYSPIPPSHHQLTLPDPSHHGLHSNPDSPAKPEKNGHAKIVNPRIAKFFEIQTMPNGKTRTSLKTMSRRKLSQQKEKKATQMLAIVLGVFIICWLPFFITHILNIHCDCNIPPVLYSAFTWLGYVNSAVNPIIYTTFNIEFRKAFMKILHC
Method in brief: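 Rat (male Sprague-Dawley) brain P2 membranes, 500 µg protein, with 5 nM [3H]-(-)-sulpiride in 50 mM Tris-HCl pH 7.7 + 120 mM NaCl, 60 min at 25 °C; haloperidol 1 µM for nonspecific binding; filtration, two washes.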

[3] = molecular target: Glutamate [NMDA] receptor; assay: Ability to displace [3H]TCP from PCP receptor in guinea pig membranes; assay type: cell membranes, Cavia porcellus
Method in brief: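 Guinea pig brain (minus cerebella) crude P2 membranes, 500 µg protein, incubated with 5 nM [3H]TCP in 5 mM Tris-HCl pH 7.4 for 60 min at 4 °C. Filtered on polyethylenimine-soaked glass-fiber filters; nonspecific binding defined with 10 µM cyclazocine. […] Duplicates, 2–3 experiments; IC50 converted to Ki by Cheng-Prusoff (Kd 25 nM).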

Structure (SMILES)	Ki [1]	Ki [2]	Ki (D(2) dopamine receptor)	Ki [3]
CN(CCc1ccc(Cl)c(Cl)c1)CCN1CCCCC1	Not Active	Not Active	1.21 µM	
CCN(CCc1ccc(Cl)c(Cl)c1)CCN1CCCC1	Not Active	Not Active	1.66 µM	
CN(CCc1ccc(Cl)c(Cl)c1)CCN1CCCCCC1		Not Active	6.75 µM	6.94 µM
CN(CCc1cccc(Cl)c1)CCN1CCCC1	Not Active	Not Active	6.5 µM	
CN(CCc1ccc(Cl)c(Cl)c1)CCN1CCCC1	Not Active	Not Active	1.11 µM	
C[C@@H](CN1CCCC1)N(C)CCc1ccc(Cl)c(Cl)c1		Not Active	11.2 µM	3.04 µM
CCN(CC)CCN(C)CCc1ccc(Cl)c(Cl)c1	Not Active	Not Active	3.01 µM	
CN(CCN1CCCC1)Cc1ccc(Cl)c(Cl)c1	Not Active	Not Active	1.3 µM	
